The record followed here is ChEMBL document CHEMBL1649178, “Penetration of moxifloxacin into bone evaluated by Monte Carlo simulation” (Antimicrob Agents Chemother, 2009).

What is called MIC90 is an inhibitory concentration at the 90% level, which refers to growth in some studies and to a panel of isolates in others. High values mean weaker potency, low ones greater potency.

A short description of data set [1]: fAUC/MIC in osteomyelitis patient cancellous bone at 400 mg, po administered for every 24 hrs at PKPD breakpoint at 0.25 mg/liter. The class given is functional. Put shortly: (§1)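 PKPD targets were derived by reverse engineering from success rates in clinical osteomyelitis studies, the expected AUCs at the doses used there, and published MIC distributions. Bone targets (total drug) use a ciprofloxacin bone/serum AUC ratio of 0.63. Concentration profiles were simulated for 10,000 patients given 400 mg orally q24h at steady state, without residual error, with serum protein binding assumed at 50%.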

Data set [2] is described as follows: fAUC/MIC in osteomyelitis patient cancellous bone at 400 mg, po administered for every 24 hrs at PKPD breakpoint at 0.375 mg/liter. It counts as functional. Put shortly: as §1
The nature of data set [3]: fAUC/MIC in osteomyelitis patient serum at 400 mg, po administered for every 24 hrs at PKPD breakpoint at 0.19 mg/liter. The class given is functional. Summed up: as §1
Data set [4] in a line: fAUC/MIC in osteomyelitis patient cancellous bone at 400 mg, po administered for every 24 hrs at PKPD breakpoint at 1 mg/liter. It counts as functional. Summed up:
as §1

Data set [5] in a line: fAUC/MIC in osteomyelitis patient cortical bone at 400 mg, po administered for every 24 hrs at PKPD breakpoint at 0.5 mg/liter. It counts as functional. Summed up: as §1
Data set [6] is described as follows: Drug level in osteomyelitis patient cancellous bone at 400 mg, po administered for every 24 hrs. The class given is ADME, organism-based. The note with it: human, in vivo.
The nature of data set [7]: fAUC/MIC in osteomyelitis patient cortical bone at 400 mg, po administered for every 24 hrs at PKPD breakpoint at 1 mg/liter. It counts as functional. Summed up: as §1
Data set [8] in a line: Drug level in osteomyelitis patient cortical bone at 400 mg, po administered for every 24 hrs. It counts as ADME, organism-based, Bone element. The note with it: human, in vivo.
Data set [9] has as its system Staphylococcus aureus. Briefly: Antimicrobial activity against Staphylococcus aureus.
The nature of data set [10]: fAUC/MIC in osteomyelitis patient cortical bone at 400 mg, po administered for every 24 hrs at PKPD breakpoint at 0.25 mg/liter. It counts as functional. Summed up:
as §1

Data set [11] can be described thus: fAUC/MIC in osteomyelitis patient serum at 400 mg, po administered for every 24 hrs at PKPD breakpoint at 1 mg/liter. The class given is functional. Summed up: as §1
The nature of data set [12]: fAUC/MIC in osteomyelitis patient serum at 400 mg, po administered for every 24 hrs at PKPD breakpoint at 0.375 mg/liter. It counts as functional. Summed up:
as §1

In brackets after ≈: the same amount, converted by molar mass.

Consider `COc1c(N2C[C@@H]3CCCN[C@@H]3C2)c(F)cc2c(=O)c(C(=O)O)cn(C3CC3)c12` [MOXIFLOXACIN], for which the fAUC/MIC in [1] is 55; in data set [2] it was 33; in data set [3] it was 66; in data set [4], 13; in data set [5], 33; in data set [7], 13. In addition, the fAUC/MIC stood at 55 in data set [10], 15 in [11] and 40 in data set [12]. Further, the Drug uptake in [6] was found to be 78%; in data set [8], 80%. Moreover, in [9], the MIC90 is 0.125 µg/mL (≈ 0.311 µM).
